By Ki is commonly meant a dissociation constant, usually derived from enzyme kinetics or from competition with a known ligand.

Results on one molecule are retold here after article PMC2741613 (Journal of the American Chemical Society, 2009).

One assay deals with PTPα (Homo sapiens, UniProt P18433). Nature of the assay: PTP activity assay with pNPP, PTPα. In kind it is biochemical. In a few lines: (§1)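 Reactions started by adding enzyme to mixtures with various pNPP and test-compound concentrations. Rates were fitted with an enzyme-kinetics model for Ki.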
Chain of PTPα (P18433 20-802): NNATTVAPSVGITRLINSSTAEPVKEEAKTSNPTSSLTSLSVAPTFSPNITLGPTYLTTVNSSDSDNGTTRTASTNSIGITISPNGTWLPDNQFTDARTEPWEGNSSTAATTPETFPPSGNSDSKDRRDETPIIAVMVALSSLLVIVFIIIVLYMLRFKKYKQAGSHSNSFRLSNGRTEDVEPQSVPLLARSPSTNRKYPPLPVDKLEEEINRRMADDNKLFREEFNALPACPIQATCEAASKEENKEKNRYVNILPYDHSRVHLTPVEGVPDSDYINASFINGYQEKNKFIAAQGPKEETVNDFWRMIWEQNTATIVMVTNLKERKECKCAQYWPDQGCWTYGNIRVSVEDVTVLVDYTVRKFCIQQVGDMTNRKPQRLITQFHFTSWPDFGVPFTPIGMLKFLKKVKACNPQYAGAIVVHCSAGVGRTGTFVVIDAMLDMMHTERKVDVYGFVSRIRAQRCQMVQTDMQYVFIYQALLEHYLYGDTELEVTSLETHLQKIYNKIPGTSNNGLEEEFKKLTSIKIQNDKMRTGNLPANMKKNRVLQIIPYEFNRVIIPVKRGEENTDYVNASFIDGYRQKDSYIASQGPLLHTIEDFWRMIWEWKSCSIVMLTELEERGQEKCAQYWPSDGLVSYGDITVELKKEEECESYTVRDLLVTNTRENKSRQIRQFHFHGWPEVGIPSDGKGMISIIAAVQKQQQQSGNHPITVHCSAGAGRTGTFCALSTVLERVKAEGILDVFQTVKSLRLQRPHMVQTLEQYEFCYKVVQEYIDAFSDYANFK
The subject of assay [1] is tyrosine phosphorylation of EGFR in PTP1B−/− mouse embryo fibroblast cells. Nature of the assay: EGF-stimulated EGFR phosphorylation in cells. In kind it is cell-based. The note with it: 2 hr, then EGF 2 ng/ml 10 min, relative to DMSO. In a few lines: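 PTP1B−/− mouse embryo fibroblasts were given test compound for 2 hr, then EGF 2 ng/mL for 10 min. Lysis in HEPES pH 7.4 buffer with pervanadate, fluoride and protease inhibitors, cleared at 15,000 rpm for 10 min, protein by BCA. EGFR immunoprecipitated from 1 mg lysate (4 °C, 2 h; protein A/G 2 h). SDS-PAGE, anti-pTyr immunoblot, ECL detection.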

The next assay has as its target LAR (Homo sapiens, UniProt P10586). The assay can be described thus: PTP activity assay with pNPP, LAR. In kind it is biochemical. A digest of the protocol: as §1
The next assay addresses VHR (Homo sapiens, UniProt P51452). The assay can be described thus: PTP activity assay with pNPP, VHR. In kind it is biochemical. In a few lines:
as §1

The target in a further assay is T1, He-PTP (Homo sapiens, UniProt P35236).
T1 sequence (P35236 1-360): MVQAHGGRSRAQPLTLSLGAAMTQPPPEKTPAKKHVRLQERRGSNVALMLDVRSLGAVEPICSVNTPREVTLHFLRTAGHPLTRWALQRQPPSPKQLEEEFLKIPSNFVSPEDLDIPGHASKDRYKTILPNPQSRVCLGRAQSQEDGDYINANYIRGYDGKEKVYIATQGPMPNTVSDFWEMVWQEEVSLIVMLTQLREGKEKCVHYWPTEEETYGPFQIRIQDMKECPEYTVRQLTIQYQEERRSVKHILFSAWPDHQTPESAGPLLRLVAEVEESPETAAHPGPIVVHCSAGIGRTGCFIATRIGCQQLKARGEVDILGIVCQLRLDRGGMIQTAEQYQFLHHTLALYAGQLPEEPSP
Nature of the assay: PTP activity assay with pNPP, He-PTP. It is filed as biochemical. A digest of the protocol:
as §1

The target in a further assay is T2, LMWPTP (Homo sapiens, UniProt P24666).
T2 sequence (P24666 1-158): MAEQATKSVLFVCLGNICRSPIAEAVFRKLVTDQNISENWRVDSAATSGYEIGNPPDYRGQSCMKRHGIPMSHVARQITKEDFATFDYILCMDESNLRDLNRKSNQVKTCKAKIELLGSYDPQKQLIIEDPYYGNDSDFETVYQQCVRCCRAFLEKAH
The assay can be described thus: PTP activity assay with pNPP, LMWPTP. It is filed as biochemical. A digest of the protocol: as §1

The next assay deals with T3, Cdc14A (Homo sapiens, UniProt Q9UNH5).
T3 sequence (Q9UNH5 1-594): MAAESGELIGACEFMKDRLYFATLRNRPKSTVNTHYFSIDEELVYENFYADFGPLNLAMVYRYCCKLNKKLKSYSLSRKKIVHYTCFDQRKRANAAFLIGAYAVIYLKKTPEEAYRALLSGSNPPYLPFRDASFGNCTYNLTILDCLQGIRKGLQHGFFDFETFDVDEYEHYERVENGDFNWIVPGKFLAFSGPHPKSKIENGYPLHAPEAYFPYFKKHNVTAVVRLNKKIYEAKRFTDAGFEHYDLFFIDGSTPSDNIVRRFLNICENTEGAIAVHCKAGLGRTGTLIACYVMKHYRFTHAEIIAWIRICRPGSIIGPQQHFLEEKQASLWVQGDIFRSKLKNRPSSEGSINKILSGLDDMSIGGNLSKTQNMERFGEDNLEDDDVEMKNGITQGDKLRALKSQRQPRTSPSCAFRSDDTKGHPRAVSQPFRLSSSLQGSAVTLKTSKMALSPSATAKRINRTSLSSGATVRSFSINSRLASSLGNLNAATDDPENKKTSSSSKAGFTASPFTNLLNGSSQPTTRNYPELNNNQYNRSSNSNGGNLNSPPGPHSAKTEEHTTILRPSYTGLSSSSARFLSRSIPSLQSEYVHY
Nature of the assay: PTP activity assay with pNPP, Cdc14A. It is filed as biochemical. A digest of the protocol: as §1

Chain of VHR (P51452 whole entry, species assumed): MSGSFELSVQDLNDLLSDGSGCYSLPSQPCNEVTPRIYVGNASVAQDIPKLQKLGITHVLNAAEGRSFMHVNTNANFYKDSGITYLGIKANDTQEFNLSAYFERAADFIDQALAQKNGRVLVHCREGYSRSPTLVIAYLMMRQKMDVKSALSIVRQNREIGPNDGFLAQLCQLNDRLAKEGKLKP
Chain of LAR (P10586 30-1907, species assumed): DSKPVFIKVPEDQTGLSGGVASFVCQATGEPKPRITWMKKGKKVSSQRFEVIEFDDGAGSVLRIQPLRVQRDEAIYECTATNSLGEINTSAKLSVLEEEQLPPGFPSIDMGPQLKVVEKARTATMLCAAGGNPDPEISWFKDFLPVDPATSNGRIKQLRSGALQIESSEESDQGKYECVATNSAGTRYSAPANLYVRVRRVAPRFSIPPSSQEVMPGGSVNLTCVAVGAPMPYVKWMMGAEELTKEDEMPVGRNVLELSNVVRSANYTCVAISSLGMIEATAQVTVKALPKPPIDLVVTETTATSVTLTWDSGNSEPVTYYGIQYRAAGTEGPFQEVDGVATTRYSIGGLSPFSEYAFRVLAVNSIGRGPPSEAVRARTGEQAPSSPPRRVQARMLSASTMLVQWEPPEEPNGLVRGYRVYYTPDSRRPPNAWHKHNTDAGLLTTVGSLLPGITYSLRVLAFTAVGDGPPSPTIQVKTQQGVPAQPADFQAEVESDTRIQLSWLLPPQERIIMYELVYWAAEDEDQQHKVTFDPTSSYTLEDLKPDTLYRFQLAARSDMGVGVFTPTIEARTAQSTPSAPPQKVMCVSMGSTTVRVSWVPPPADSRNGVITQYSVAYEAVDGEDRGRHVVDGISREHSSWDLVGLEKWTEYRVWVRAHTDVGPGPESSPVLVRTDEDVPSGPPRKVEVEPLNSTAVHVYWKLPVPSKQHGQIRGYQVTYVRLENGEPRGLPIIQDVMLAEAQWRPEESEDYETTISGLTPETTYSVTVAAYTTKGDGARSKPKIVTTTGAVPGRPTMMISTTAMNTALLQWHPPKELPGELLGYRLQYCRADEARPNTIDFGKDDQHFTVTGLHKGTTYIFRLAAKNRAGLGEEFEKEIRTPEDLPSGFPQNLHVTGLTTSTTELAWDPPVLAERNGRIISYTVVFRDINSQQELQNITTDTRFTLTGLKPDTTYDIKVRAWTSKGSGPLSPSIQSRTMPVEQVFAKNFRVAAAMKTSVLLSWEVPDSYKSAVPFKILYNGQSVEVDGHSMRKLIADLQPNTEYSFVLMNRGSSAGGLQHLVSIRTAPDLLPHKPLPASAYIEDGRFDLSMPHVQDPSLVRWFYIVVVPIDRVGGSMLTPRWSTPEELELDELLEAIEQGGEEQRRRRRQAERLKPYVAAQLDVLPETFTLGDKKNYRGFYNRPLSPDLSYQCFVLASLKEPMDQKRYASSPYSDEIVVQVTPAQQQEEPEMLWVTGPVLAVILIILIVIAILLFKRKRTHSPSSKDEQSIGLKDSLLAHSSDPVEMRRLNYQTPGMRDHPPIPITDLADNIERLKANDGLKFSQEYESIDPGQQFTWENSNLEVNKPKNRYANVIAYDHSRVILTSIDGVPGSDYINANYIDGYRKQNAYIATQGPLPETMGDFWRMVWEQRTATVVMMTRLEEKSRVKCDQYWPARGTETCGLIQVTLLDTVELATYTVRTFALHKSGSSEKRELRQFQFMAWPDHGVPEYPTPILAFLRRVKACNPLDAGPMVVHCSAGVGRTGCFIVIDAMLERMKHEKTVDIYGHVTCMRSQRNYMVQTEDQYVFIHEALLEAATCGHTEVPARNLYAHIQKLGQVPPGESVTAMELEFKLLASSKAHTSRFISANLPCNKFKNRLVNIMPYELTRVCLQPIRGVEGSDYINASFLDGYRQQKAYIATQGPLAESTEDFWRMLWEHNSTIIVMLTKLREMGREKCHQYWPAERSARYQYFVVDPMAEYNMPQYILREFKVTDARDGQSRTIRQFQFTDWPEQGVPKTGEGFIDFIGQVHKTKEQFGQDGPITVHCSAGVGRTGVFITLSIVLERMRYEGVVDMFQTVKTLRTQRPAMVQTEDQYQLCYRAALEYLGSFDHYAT

Take `CCc1ccc(C(=O)NCCCC[C@H](NC(=O)[C@H](Cc2ccc(C(F)(F)P(=O)(O)O)cc2)NC(=O)[C@H](Cc2ccccc2)NC(=O)CO[C@H]2C[C@@H](C)CC[C@@H]2C(C)C)C(N)=O)cc1` [Compound 8]: the inhibition constant (Ki) on PTPα, at LAR, on VHR, at He-PTP, on LMWPTP and on Cdc14A was over 1000 nM each time. Moreover, the “increase in EGFR phosphorylation” value in assay [1] (5 nM) is about 2 fold; in assay [1] (50 nM), 5.0 fold.
